Activity calls are given as the source filed them. The rule behind the calls is not given here. Square brackets hold non-standard residues; d marks the D form. Peptide text beside a SMILES is read from it. * marks the point of attachment. ξ: configuration not given here. X4 = CC[C@H](C)[C@@H](OC(=O)[C@H](Cc1ccccc1)N(C)C)C(=O)*; X3 = CC[C@H](C)[C@@H](OC(=O)/C=C\c1ccccc1)C(=O)*; X5 = CC[C@H](C)[C@@H](OC(=O)C#Cc1ccccc1)C(=O)*; X2 = CC[C@H](C)[C@@H](OC(=O)CCc1ccccc1)C(=O)*; Hmp(2R,3S) = CC[C@H](C)[C@@H](O)C(=O)O; dNMeF = CN[C@H](Cc1ccccc1)C(=O)O; NMeL = CN[C@@H](CC(C)C)C(=O)O; dHiv = CC(C)[C@@H](O)C(=O)O; ξD = NC(CC(=O)O)C(=O)O
Columns and labels:
[1] = target: T1, Chymase (Homo sapiens, UniProt P23946); test: Inhibition of chymase (unknown origin) by fluorescence assay
T1 sequence (P23946 whole entry): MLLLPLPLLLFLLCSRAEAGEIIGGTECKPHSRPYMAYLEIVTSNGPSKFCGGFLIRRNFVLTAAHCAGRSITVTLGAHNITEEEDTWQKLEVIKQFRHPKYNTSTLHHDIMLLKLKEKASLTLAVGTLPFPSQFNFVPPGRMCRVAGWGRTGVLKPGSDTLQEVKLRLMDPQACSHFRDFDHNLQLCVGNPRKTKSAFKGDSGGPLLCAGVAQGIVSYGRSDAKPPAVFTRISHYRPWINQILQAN
Outline: (§1)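 Activity followed as a time course of rising fluorescence from a fluorescently labelled peptide substrate. The initial linear slope (signal/min) was used.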

[2] = Inhibition of chymotrypsin (unknown origin) by fluorescence assay; design: species or system Homo sapiens
[3] = target: T2, Kallikrein-7 (Homo sapiens, UniProt P49862); test: Inhibition of kallikrein 7 (unknown origin) by fluorescence assay
Outline: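 Protease panel screen: 10-dose titrations, 3-fold serial dilution from 100 μM, singlet. Protease activity is followed as the time-course rise in fluorescence from a labeled peptide substrate, and the initial linear slope (signal/min) is analysed.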
Target sequence in this assay (P49862 whole entry): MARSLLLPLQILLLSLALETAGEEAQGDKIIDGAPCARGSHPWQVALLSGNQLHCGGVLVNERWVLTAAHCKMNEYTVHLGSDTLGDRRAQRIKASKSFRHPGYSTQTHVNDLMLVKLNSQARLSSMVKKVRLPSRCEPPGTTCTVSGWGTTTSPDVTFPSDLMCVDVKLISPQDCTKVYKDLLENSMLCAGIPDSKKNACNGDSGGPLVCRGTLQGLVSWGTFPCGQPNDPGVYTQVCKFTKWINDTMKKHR

[4] = target: T3, Caspase-14 (Homo sapiens, UniProt P31944); test: Inhibition of human caspase 14 using Ac-WEHD-AMC fluorogenic peptide as substrate by fluorescence assay; outline: as §1
T3 sequence (P31944 whole entry): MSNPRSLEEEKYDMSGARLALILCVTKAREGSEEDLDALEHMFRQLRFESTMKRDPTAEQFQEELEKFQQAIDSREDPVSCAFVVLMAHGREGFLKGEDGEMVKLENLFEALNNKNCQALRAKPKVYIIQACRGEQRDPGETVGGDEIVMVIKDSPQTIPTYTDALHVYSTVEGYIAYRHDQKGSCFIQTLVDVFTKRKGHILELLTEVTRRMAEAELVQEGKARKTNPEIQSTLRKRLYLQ

[5] = test system: MDA-MB-231; test: Antiproliferative activity against human MDA-MB-231 cells assessed as reduction in cell viability at 100 uM after 48 hrs by MTT assay; type: functional
Outline: (§2)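 MDA-MB-231 cells seeded at 10,000 cells/well in DMEM with 10% FBS and left 24 h, then exposed to compound or DMSO solvent control for 48 h. Viability read by MTT, compared with solvent control.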

[6] = target: Atypical chemokine receptor 3 (Homo sapiens, UniProt P25106); test: Agonist activity at human CXCR7 expressed in CHOK1 cells assessed as induction of beta-arrestin recruitment by chemiluminescence method; type: functional, cell-based
Outline: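 PathHunter β-arrestin enzyme-fragment complementation assay in cells stably co-expressing ProLink-tagged GPCR and enzyme-acceptor-tagged β-arrestin. Sample is added to cells and incubated 90 or 180 min at 37 °C or room temperature, with 1% final vehicle. Detection reagent is added for 1 h at room temperature and chemiluminescence is read. % activity is taken relative to vehicle and maximal control ligand. Dose-response: 10 points, 3-fold dilutions from 20 μM, in duplicate.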

[7] = target: T4, C-C chemokine receptor type 10 (Homo sapiens, UniProt P46092); test: Antagonist activity at human CCR10 expressed in human U2OS cells assessed as inhibition of CCL27-induced beta-arrestin recruitment pre-incubated for 30 mins before CCL27 stimulation for 90 or 180 mins by chemiluminescence method; type: functional, cell-based
T4 sequence (P46092 whole entry): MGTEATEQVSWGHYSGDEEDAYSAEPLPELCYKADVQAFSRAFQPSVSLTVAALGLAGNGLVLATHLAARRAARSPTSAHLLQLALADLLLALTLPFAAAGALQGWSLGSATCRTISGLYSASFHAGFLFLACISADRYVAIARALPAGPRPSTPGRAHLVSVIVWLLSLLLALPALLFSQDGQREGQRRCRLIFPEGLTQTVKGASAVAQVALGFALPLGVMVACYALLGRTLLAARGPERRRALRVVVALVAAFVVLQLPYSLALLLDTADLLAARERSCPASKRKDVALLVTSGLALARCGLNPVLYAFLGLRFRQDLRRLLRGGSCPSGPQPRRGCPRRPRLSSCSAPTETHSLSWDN
Outline: (§3)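 PathHunter β-arrestin complementation assay, antagonist mode. Cells co-express ProLink-tagged GPCR and enzyme-acceptor-tagged β-arrestin and are pre-incubated with sample for 30 min at 37 °C or room temperature. Dose-response: 10 points, 3-fold dilutions from 20 μM, in duplicate.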

[8] = target: T5, Oxytocin receptor (Homo sapiens, UniProt P30559); test: Antagonist activity at human OXTR expressed in CHOK1 cells assessed as oxytocin-induced beta-arrestin recruitment pre-incubated for 30 mins before oxytocin stimulation for 90 or 180 mins by chemiluminescence method; type: functional, cell-based; outline: as §3
T5 sequence (P30559 whole entry): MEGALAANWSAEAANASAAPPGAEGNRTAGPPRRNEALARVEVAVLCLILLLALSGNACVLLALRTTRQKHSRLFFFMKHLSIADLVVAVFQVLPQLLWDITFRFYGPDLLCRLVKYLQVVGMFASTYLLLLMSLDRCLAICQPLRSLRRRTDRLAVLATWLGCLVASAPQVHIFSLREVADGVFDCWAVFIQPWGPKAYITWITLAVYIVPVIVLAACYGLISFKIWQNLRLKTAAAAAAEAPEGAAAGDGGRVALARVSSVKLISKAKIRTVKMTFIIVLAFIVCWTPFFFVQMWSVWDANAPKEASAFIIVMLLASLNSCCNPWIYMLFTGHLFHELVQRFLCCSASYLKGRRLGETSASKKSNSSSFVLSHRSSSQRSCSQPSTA

[9] = target: T6, Substance-K receptor (Homo sapiens, UniProt P21452); test: Antagonist activity at human TACR2 expressed in CHOK1 cells assessed as substance P-induced beta-arrestin recruitment pre-incubated for 30 mins before substance P stimulation for 90 or 180 mins by chemiluminescence method; type: functional, cell-based; outline: as §3
T6 sequence (P21452 whole entry): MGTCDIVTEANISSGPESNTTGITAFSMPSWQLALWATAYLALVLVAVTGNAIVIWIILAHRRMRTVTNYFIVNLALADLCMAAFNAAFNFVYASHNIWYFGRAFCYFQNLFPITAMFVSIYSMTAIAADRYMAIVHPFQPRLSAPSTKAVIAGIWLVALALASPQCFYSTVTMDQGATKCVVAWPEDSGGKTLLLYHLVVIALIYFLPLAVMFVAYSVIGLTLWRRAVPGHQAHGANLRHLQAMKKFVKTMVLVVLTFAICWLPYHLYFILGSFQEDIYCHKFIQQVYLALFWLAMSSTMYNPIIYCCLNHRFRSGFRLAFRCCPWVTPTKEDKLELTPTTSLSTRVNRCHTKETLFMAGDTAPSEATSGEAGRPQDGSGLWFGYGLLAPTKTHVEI

[10] = target: Somatostatin receptor type 3 (Homo sapiens, UniProt P32745); test: Antagonist activity at human SSTR3 expressed in HEK293 cells assessed as [Tyr1]-somatostatin 14-induced beta-arrestin recruitment pre-incubated for 30 mins before [Tyr1]-somatostatin 14 stimulation for 90 or 180 mins by chemiluminescence method; type: functional, cell-based; outline: as §3
[11] = target: T2, Kallikrein-7; test: Inhibition of kallikrein 7 (unknown origin) using fluorescently labeled peptide substrate by fluorescence assay
Outline: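 KLK7 follow-up: 10-dose titrations, 3-fold serial dilution from 100 μM, in duplicate, with gabexate mesylate as positive control. Fluorescence from the labeled peptide substrate is monitored over time, and the initial linear slope (signal/min) is used to derive IC50.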
Target sequence in this assay (P49862 30-253 limits assumed): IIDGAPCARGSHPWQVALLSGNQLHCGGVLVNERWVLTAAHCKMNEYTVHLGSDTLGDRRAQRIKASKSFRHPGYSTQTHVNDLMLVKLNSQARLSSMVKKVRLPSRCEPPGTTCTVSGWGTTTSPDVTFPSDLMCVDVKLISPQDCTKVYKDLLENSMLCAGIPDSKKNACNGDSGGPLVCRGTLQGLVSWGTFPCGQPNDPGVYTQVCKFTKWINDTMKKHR

[12] = test system: MDA-MB-231; test: Antiproliferative activity against human MDA-MB-231 cells after 48 hrs by MTT assay; type: functional, cell-based
Outline: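 MDA-MB-231 cells are grown in DMEM with 10% FBS and seeded at 10,000 cells/well for 24 h. Cells are then exposed to graded compound concentrations or DMSO for 48 h. Viability is measured by MTT.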

[13] = target: T2, Kallikrein-7; test: Mixed type inhibition of kallikrein 7 (unknown origin) using fluorescently labeled peptide substrate by fluorescence assay based Michaelis-Menten kinetic plot analysis
Target sequence in this assay (P49862 30-253 limits assumed): as above

[14] = test system: MDA-MB-231; test: Antimigratory activity against human MDA-MB-231 cells at 10 uM after 48 hrs by transwell migration assay relative to control; type: functional
[15] = test system: MDA-MB-231; test: Antiproliferative activity against human MDA-MB-231 cells assessed as reduction in cell viability at 32 uM after 48 hrs by MTT assay; type: functional; outline: as §2
[16] = Homo sapiens, MDA-MB-231, 48 h, read-out: IC50

Sequence of Atypical chemokine receptor 3 (P25106 whole entry, the tested form may be a part): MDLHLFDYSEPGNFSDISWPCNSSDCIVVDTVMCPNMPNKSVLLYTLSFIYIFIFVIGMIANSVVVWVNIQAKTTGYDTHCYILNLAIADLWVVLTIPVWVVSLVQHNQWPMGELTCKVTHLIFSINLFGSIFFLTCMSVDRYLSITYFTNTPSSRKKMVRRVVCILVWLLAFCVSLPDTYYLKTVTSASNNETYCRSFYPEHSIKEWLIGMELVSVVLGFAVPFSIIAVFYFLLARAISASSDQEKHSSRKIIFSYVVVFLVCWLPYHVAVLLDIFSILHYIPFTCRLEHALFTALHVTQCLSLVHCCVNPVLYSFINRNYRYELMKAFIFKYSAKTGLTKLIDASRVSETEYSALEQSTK
Sequence of Somatostatin receptor type 3 (P32745 whole entry): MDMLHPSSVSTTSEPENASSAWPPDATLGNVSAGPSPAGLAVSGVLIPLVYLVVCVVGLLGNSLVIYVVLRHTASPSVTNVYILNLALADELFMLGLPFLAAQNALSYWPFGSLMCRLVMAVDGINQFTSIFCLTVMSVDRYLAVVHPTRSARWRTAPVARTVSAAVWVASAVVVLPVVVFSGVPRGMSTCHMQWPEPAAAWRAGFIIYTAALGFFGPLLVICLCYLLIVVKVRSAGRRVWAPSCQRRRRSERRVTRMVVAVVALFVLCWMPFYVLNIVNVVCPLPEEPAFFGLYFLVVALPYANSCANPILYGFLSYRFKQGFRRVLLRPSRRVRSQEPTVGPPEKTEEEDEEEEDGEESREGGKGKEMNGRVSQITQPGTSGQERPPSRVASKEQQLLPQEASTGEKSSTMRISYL

Compound | IC50 [1] | IC50 [2] | IC50 [3] | IC50 [4] | Activity [5] | EC50 [6] | IC50 [7] | IC50 [8] | IC50 [9] | IC50 [10] | inhibition [11] | IC50 [12, 16] | inhibition [13] | IC50 ([12]; mda-mb-231) | Activity [14] | Activity [15]
CC(C)C[C@H](NC(=O)[C@@H](NC(=O)N[C@@H](Cc1ccccc1)C(=O)O)C1CCNC(=N)N1)C(=O)N[C@H](C=O)Cc1ccccc1 (some centres not stated) [CHYMOSTATIN] | 0.00936 µM | 0.00031 µM |  |  |  |  |  |  |  |  |  |  |  |  |  | 
CCOC(=O)c1ccc(OC(=O)CCCCCNC(=N)N)cc1 |  |  | 20.4 µM |  |  |  |  |  |  |  |  |  |  |  |  | 
CC[C@H](C)[C@H](N)C(=O)N[C@@H](CCC(=O)O)C(=O)N[C@H](C(=O)NC(C=O)CC(=O)O)[C@@H](C)O (some centres not stated) (H-IET[ξD]-aldehyde) |  |  |  | 7.28 µM |  |  |  |  |  |  |  |  |  |  |  | 
CC[C@H](C)[C@@H](OC(=O)[C@H](Cc1ccccc1)N(C)C)C(=O)N1CCC[C@H]1C(=O)NCC(=O)N(C)[C@@H](CC(C)C)C(=O)N[C@@H](C)C(=O)N(C)[C@H](Cc1ccccc1)C(=O)N1CCC[C@H]1C(=O)OC (X4-PG[NMeL]A[dNMeF]P-OMe) |  |  |  |  | 50% | 10.5 µM | > 20 µM | > 20 µM | 5.51 µM | 6.11 µM | Active |  |  |  |  | 
CC[C@H](C)[C@@H](OC(=O)C#Cc1ccccc1)C(=O)N1CCC[C@H]1C(=O)NCC(=O)N(C)[C@@H](CC(C)C)C(=O)N[C@@H](C)C(=O)N(C)[C@H](Cc1ccccc1)C(=O)N1CCC[C@H]1C(=O)OC (X5-PG[NMeL]A[dNMeF]P-OMe) |  |  |  |  |  | > 20 µM | > 20 µM | > 20 µM | > 20 µM | > 20 µM | Active | 60 µM |  |  |  | 
CC[C@H](C)[C@@H](O)C(=O)N1CCC[C@H]1C(=O)NCC(=O)N(C)[C@@H](CC(C)C)C(=O)N[C@@H](C)C(=O)N(C)[C@H](Cc1ccccc1)C(=O)N1CCC[C@H]1C(=O)OC ({Hmp(2R,3S)}-PG[NMeL]A[dNMeF]P-OMe) | 101 µM | 8.98 µM | 22.1 µM | 50.3 µM |  | > 20 µM | > 20 µM | > 20 µM | > 20 µM | > 20 µM | Active |  | Active | Not Active | inactive | 
CC[C@H](C)[C@@H](OC(=O)/C=C\c1ccccc1)C(=O)N1CCC[C@H]1C(=O)NCC(=O)N(C)[C@@H](CC(C)C)C(=O)N[C@@H](C)C(=O)N(C)[C@H](Cc1ccccc1)C(=O)N1CCC[C@H]1C(=O)OC (X3-PG[NMeL]A[dNMeF]P-OMe) |  |  |  |  |  | 5.92 µM | 2.71 µM | 5.76 µM | 4.61 µM | > 20 µM | Active | 14.9 µM |  |  |  | 
COC(=O)[C@@H]1CCCN1C(=O)[C@@H](Cc1ccccc1)N(C)C(=O)[C@H](C)NC(=O)[C@H](CC(C)C)N(C)C(=O)CNC(=O)[C@@H]1CCCN1C(=O)[C@H](O)C(C)C (H-[dHiv]PG[NMeL]A[dNMeF]P-OMe) |  |  |  |  |  | > 20 µM | > 20 µM | > 20 µM | > 20 µM | > 20 µM | Active |  |  | Not Active |  | 
CC[C@H](C)[C@@H](OC(=O)CCc1ccccc1)C(=O)N1CCC[C@H]1C(=O)NCC(=O)N(C)[C@@H](CC(C)C)C(=O)N[C@@H](C)C(=O)N(C)[C@H](Cc1ccccc1)C(=O)N1CCC[C@H]1C(=O)OC (X2-PG[NMeL]A[dNMeF]P-OMe) |  |  |  |  |  | 7.81 µM | 3.14 µM | 5.32 µM | 3.22 µM | > 20 µM | Active |  |  |  |  | 50%
